The results in this text go back to ChEMBL document CHEMBL1152601, “Synthesis and biological evaluation of novel phthalazinone derivatives as topically active phosphodiesterase 4 inhibitors” (Bioorg Med Chem, 2009).

The target of data set [1] is 3',5'-cyclic-AMP phosphodiesterase 4D (Homo sapiens, UniProt Q08499). The experiment in a line: Inhibition of human recombinant PDE4D catalytic domain cloned from human HL60 cells assessed as inhibition of cAMP hydrolysis.
The test system of data set [2] is Blood. Nature of the data set: Antiinflammatory activity against Sprague-Dawley rat whole blood assessed as suppression of LPS-induced TNFalpha production by ELISA. The class given is functional, tissue-based. A digest of the protocol:
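Blood from 10-week-old male Sprague-Dawley rats, drawn from the abdominal vein under ether anesthesia into 1.6 mg/mL EDTA. Compound diluted from 10 mM DMSO stock, preincubated with blood for 30 min at 37 °C in 5% CO2. LPS (100 µg/mL solution, 10 µL to 90 µL) added, then 5 h incubation. PBS added, centrifuged, supernatant TNF-α measured by ELISA. IC50 derived for 50% inhibition.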

The test system of data set [3] is Mus musculus. The experiment in a line: Reduction of dermatitis in topically administered BALB/c mouse assessed as reduction of TNCB-induced ear swelling. Details: scale not given: the % may be the effect or the level left. The data set is classed as functional. The gist of the method: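 Eight-week-old male BALB/c mice with TNCB-induced dermatitis on the right pinna. 20 mg of 1% compound in vaseline ointment applied topically; diseased controls got plain vaseline during the last week (n = 4). The untreated left pinna served as normal reference. Pinna thickness measured by digital micrometer 6 h after the last application. Percent reduction of swelling (right minus left) calculated relative to the diseased control.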

Data set [4] in a line: Half life in human liver S9 fraction. The data set is classed as ADME, subcellular. A digest of the protocol:
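Human liver S9 fraction (1 mg protein/mL) in 100 mM potassium phosphate pH 7.4 with NADPH-generating system, preincubated 5 min at 37 °C. Compound added from methanol to 2 µM final, incubated 0, 2 or 10 min at 37 °C, stopped with acetonitrile. Parent remaining quantified by HPLC, UV 314 nm. Half-life obtained as -0.693/k, k from log-linear regression of percent remaining.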

Where [5] appears, read: Rattus norvegicus, Sprague-Dawley, Blood.

pIC50: −log10 of the molar value.

Chain of 3',5'-cyclic-AMP phosphodiesterase 4D (Q08499 whole entry, the tested form may be a part): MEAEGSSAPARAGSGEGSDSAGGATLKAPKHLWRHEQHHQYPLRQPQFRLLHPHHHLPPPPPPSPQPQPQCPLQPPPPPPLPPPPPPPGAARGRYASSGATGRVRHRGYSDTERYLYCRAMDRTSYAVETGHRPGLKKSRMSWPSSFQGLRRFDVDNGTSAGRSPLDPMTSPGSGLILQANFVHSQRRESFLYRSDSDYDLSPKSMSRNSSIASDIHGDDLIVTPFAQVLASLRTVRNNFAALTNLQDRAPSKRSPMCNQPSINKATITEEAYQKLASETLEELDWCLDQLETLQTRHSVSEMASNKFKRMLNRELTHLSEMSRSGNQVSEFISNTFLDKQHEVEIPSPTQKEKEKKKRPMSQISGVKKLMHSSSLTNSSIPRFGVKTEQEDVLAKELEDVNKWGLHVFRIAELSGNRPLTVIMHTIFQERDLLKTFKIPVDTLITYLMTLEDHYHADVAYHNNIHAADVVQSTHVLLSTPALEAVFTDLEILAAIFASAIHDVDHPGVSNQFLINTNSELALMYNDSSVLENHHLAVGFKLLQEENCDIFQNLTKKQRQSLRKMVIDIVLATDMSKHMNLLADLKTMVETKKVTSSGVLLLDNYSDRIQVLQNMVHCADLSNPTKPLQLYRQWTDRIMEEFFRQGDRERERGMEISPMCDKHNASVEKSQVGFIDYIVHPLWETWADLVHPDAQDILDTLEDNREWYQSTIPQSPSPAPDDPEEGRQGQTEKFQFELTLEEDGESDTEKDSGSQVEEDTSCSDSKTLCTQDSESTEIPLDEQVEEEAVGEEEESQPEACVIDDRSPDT

`COc1ccc(C2=NN(Cc3ccc(Cn4ccnc4)cc3)C(=O)[C@@H]3CC=CC[C@H]23)cc1OC` (relative stereo): the pIC50 in data set [1] is 9.15; in data set [2] (setting [5]), 9.30.

On to `COc1ccc(C2=NN(Cc3ccc(CN4CCOCC4)cc3)C(=O)CC2)cc1OC`, for which the pIC50 in data set [1] is 7.34; in data set [2] (setting [5]), 6.35.

In the case of `COc1ccc(C2=NN(C/C=C/Cn3ccnc3)C(=O)[C@@H]3CC=CC[C@H]23)cc1OC` (relative stereo), the pIC50 is 9.40 in data set [1] and 9.15 in data set [2] (setting [5]).

Turning to `COc1ccc(C2=NN(CCOCCn3ccnc3)C(=O)[C@@H]3CC=CC[C@H]23)cc1OC` (relative stereo), the negative logarithm of the IC50 (pIC50) is 8.28 in data set [1] and 8.04 in data set [2] (setting [5]).

With `COc1ccc(C2=NN(CC(=O)NCCCn3ccnc3)C(=O)[C@@H]3CC=CC[C@H]23)cc1OC` (relative stereo), the pIC50 in data set [1] is 7.84; in data set [2] (setting [5]) it was 6.95.

Take `COc1ccc(C2=NN(Cc3ccccc3CN3CCOCC3)C(=O)[C@@H]3CC=CC[C@H]23)cc1OC` (relative stereo): the pIC50 in data set [1] is 8.89; in data set [2] (setting [5]) it was 9.00. For the same compound, the Activity in data set [3] is recorded as 36.8%.

Take `COc1ccc(C2=NN(Cc3ccc(CN4CCN(C)CC4)cc3)C(=O)[C@@H]3CC=CC[C@H]23)cc1OC` (relative stereo): the pIC50 was 8.70 in data set [1] and 7.84 in data set [2] (setting [5]).

For the compound `COc1ccc(C2=NN(Cc3ccccc3CN3CCOCC3)C(=O)[C@@H]3CCCC[C@H]23)cc1OC` (relative stereo), the pIC50 is 9.00 in data set [1] and 8.34 in data set [2] (setting [5]).

`COc1ccc(C2=NN(Cc3cccc(CN4CCOCC4)c3)C(=O)[C@@H]3CC=CC[C@H]23)cc1OC` (relative stereo): the pIC50 in data set [1] is 8.85; in data set [2] (setting [5]), 8.52.

Turning to `COc1ccc(C2=NN(Cc3ccc(CN4CCOCC4)cc3)C(=O)[C@@H]3CC=CC[C@H]23)cc1OC` (racemic), the negative logarithm of the IC50 (pIC50) in data set [1] and in data set [2] was 9.05 each time.

Regarding `COc1ccc(C2=NN(Cc3ccc(CN4CCOCC4)cc3)C(=O)[C@@H]3CC=CC[C@H]23)cc1OC`, the values for the pIC50 in data set [1] and in data set [2] were 8.06 and 7.09, respectively.

Turning to `COc1ccc(C2=NN(Cc3ccc(CN4CCCCC4)cc3)C(=O)[C@@H]3CC=CC[C@H]23)cc1OC` (relative stereo), the pIC50 in data set [1] was 8.09; in data set [2] (setting [5]), 7.24.

On to `COc1ccc(C2=NN(Cc3ccc(CN4CCOCC4)cc3)C(=O)[C@@H]3CC=CC[C@H]23)cc1OC.Cl`, for which the pIC50 in data set [1] is 9.52; in data set [2], 8.38. The same compound displayed a half-life in data set [4] of 6 min. Also, in data set [3], the Activity came to 38.5%.

With `COc1ccc(C2=NN(Cc3ccc(CN4CCC5(CC4)OCCO5)cc3)C(=O)[C@@H]3CC=CC[C@H]23)cc1OC` (relative stereo), the figures for the negative-log IC50 (pIC50) in data set [1] and in data set [2] (setting [5]) were 8.89 and 9.05, respectively.

Take `COc1ccc(C2=NNC(=O)[C@@H]3CC=CC[C@H]23)cc1OC` (racemic): the pIC50 was 7.07 in data set [1] and 6.68 in data set [2] (setting [5]).

Take `COc1ccc(C2=NN(Cc3ccc(CN4CCC(=O)CC4)cc3)C(=O)[C@@H]3CC=CC[C@H]23)cc1OC` (relative stereo): the figures for the negative-log IC50 (pIC50) in data set [1] and in data set [2] (setting [5]) were 9.05 and 8.52, respectively. Further, the Activity in data set [3] is 36.8%.

Take `COc1ccc(C2=NN(Cc3ccc(CN4CCOCC4)cc3)C(=O)[C@@H]3C[C@H]23)cc1OC` (relative stereo): the pIC50 in data set [1] was 7.79; in data set [2] (setting [5]), 6.93.

As to `COc1ccc(C2=NN(Cc3ccc(CN4CCOCC4)cc3)C(=O)[C@@H]3CC[C@H]23)cc1OC` (relative stereo), the pIC50 in data set [1] was 8.37; in data set [2] (setting [5]), 7.35.

With `COc1ccc(C2=NN(Cc3ccc(CN(C)C)cc3)C(=O)[C@@H]3CC=CC[C@H]23)cc1OC` (relative stereo), the pIC50 is 8.01 in data set [1] and 7.46 in data set [2] (setting [5]).
